Tests used:
[1] = Cytotoxicity against human COLO320 cells assessed as cell viability after 72 hrs by WST-1 assay; assay type: functional, cell-based; settings: COLO 320, 72 h
Method in brief: (§1)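 Cells grown in DMEM with L-glutamine (2 mM), 10% foetal bovine serum, 2.5% horse serum and penicillin/streptomycin at 37 °C under 5% CO₂. Seeded at 2 × 10³ cells/well and exposed to compound for 72 h, with DMSO ≤0.2% final. WST-1 added, absorbance read at 450 nm, and % reduction vs control calculated. IC₅₀ and Emax from nonlinear least-squares curve fit. Mean ± SEM, n = 3.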

[2] = system: Calu-3; assay: Cytotoxicity against human Calu3 cells assessed as cell viability after 72 hrs by WST-1 assay; assay type: functional, cell-based; settings: Calu-3, 72 h; method in brief: as §1
[3] = system: COLO 320; assay: Induction of apoptosis in human COLO320 cells assessed as induction of caspase-3/7 at 20 uM after 4 hrs by spectrofluorimetry relative to control; assay type: functional; settings: in the assay text read “at 10 uM” for “at 20 uM”
Method in brief: (§2)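 Cells seeded at 7 × 10³/well and treated with compound for 4 h. Apo-ONE homogeneous caspase-3/7 substrate then added. Fluorescence read at excitation 485 nm and emission 530 nm. Result given as the ratio of treated-cell signal to vehicle-only cells.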

[4] = Cytotoxicity against human BSMC cells assessed as cell viability at 20 uM after 72 hrs by WST-1 assay; assay type: cell-based
Method in brief: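 Normal human bronchial smooth muscle cells grown in DMEM with 10% FBS and exposed to compound for 72 h. Viability compared with untreated control.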

[5] = system: Calu-3; assay: Induction of apoptosis in human Calu3 cells assessed as induction of caspase-3/7 at 10 uM after 4 hrs by spectrofluorimetry relative to control; assay type: functional; settings: in the assay text read “at 20 uM” for “at 10 uM”; method in brief: as §2

Structure (SMILES)	IC50 [1] [µM]	IC50 [2] [µM]	fold change (FC) [3]	Activity [4]	fold change (FC) [5]
COc1ccc(-c2cc(-c3cc4ccccc4[nH]3)no2)cc1	> 100	> 100	–	–	–
COc1cccc(-c2cc(-c3cc4ccccc4[nH]3)no2)c1	> 100	> 100	–	–	–
COc1ccc(-c2cc(-c3cc4ccccc4n3C)no2)cc1	> 100	> 100	–	–	–
Cn1c(-c2cc(-c3cccc(F)c3)on2)cc2ccccc21	> 100	> 100	–	–	–
COc1cccc(-c2cc(-c3cc4cc(OC)ccc4[nH]3)no2)c1	> 100	> 100	–	–	–
COc1cccc(-c2cc(-c3cc4ccccc4n3C)no2)c1	69.5	17.3	–	–	–
COc1ccc2[nH]c(-c3cc(-c4cccc(F)c4)on3)cc2c1	> 100	> 100	–	–	–
COc1ccc(-c2cc(-c3cc4ccccc4n3C)on2)cc1	> 100	> 100	–	–	–
COc1cccc(-c2cc(-c3cc4ccccc4n3C)on2)c1	> 100	> 100	–	–	–
COc1ccc2[nH]c(-c3cc(-c4cccc(F)c4)no3)cc2c1	> 100	97.9	–	–	–
Cn1c(-c2cc(-c3ccc(F)cc3)no2)cc2ccccc21	> 100	> 100	–	–	–
COc1ccc(-c2cc(-c3c(Cl)c4ccccc4n3C)no2)cc1	78.1	60.9	–	–	–
Cn1c(-c2cc(-c3ccc(C(F)(F)F)cc3)on2)c(Cl)c2ccccc21	> 100	> 100	–	–	–
O=[N+]([O-])c1ccc(-c2cc(-c3ccc4[nH]ccc4c3)on2)cc1	14	25.8	3.76	Toxic	2.84
COC(=O)c1ccc(-c2cc(-c3ccc4[nH]ccc4c3)on2)cc1	> 100	> 100	–	–	–
COc1ccc(-c2cc(-c3ccc4[nH]ccc4c3)on2)cc1	13.5	22.5	2.18	Non-toxic	2.44
Fc1ccc(-c2cc(-c3ccc4[nH]ccc4c3)on2)cc1	13.9	16.8	1.81	Toxic	1.94
COc1cc(-c2cc(-c3ccc4[nH]ccc4c3)on2)cc(OC)c1OC	9	13.3	2.38	Non-toxic	3.39
O=c1[nH]cc(F)c(=O)[nH]1 [FLUOROURACIL]	12.5	–	–	–	–

From ChEMBL document CHEMBL2146375, “Synthesis and evaluation of indole-containing 3,5-diarylisoxazoles as potential pro-apoptotic antitumour agents” (Eur J Med Chem, 2012)
